Data from ChEMBL document CHEMBL3120102, “Structure-based design, synthesis and biological evaluation of novel anthra[1,2-d]imidazole-6,11-dione homologues as potential antitumor agents” (2013).

Assays:
NCI-H23 = assay: Cytotoxicity against human NCI-H23 cells assessed as cell growth at 10 uM after 48 hrs by SRB assay; format: functional; conditions: NCI-H23, 48 h, read-out: Activity
Procedure, shortened: (§1)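 First stage of the NCI 60 human tumour cell line screen: a single dose is tested against every line. Cell growth is read as cellular protein by sulforhodamine B colorimetry after 48 h of drug exposure, with reference to a time-zero control and to untreated plates.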

DU-145 = assay: Cytotoxicity against human DU145 cells assessed as cell growth at 10 uM after 48 hrs by SRB assay; format: functional; conditions: DU-145, 48 h, read-out: Activity
Procedure, shortened: (§2)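 NCI 60-cell-line screen, first stage: compound at a single dose of […] (unit as printed) for 48 h. Cellular protein was measured by sulforhodamine B colorimetry. Growth was determined using a time-zero cell control and plates not exposed to drug.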

NCI-H226 = assay: Cytotoxicity against human NCI-H226 cells assessed as cell growth at 10 uM after 48 hrs by SRB assay; format: functional; conditions: NCI-H226, 48 h, read-out: Activity; procedure, shortened: as §1
SK-OV-3 = assay: Cytotoxicity against human SKOV3 cells assessed as cell growth at 10 uM after 48 hrs by SRB assay; format: functional; conditions: SK-OV-3, 48 h, read-out: Activity; procedure, shortened: as §1
[1] = molecular target: Telomerase reverse transcriptase (Homo sapiens) (UniProt O14746); assay: Inhibition of human tert transcriptional activity assessed as SEAP activity at 100 uM after 24 hrs by SEAP reporter assay; design: scale not given: the % may be the effect or the level left
Chain of Telomerase reverse transcriptase (Homo sapiens) (O14746 whole entry): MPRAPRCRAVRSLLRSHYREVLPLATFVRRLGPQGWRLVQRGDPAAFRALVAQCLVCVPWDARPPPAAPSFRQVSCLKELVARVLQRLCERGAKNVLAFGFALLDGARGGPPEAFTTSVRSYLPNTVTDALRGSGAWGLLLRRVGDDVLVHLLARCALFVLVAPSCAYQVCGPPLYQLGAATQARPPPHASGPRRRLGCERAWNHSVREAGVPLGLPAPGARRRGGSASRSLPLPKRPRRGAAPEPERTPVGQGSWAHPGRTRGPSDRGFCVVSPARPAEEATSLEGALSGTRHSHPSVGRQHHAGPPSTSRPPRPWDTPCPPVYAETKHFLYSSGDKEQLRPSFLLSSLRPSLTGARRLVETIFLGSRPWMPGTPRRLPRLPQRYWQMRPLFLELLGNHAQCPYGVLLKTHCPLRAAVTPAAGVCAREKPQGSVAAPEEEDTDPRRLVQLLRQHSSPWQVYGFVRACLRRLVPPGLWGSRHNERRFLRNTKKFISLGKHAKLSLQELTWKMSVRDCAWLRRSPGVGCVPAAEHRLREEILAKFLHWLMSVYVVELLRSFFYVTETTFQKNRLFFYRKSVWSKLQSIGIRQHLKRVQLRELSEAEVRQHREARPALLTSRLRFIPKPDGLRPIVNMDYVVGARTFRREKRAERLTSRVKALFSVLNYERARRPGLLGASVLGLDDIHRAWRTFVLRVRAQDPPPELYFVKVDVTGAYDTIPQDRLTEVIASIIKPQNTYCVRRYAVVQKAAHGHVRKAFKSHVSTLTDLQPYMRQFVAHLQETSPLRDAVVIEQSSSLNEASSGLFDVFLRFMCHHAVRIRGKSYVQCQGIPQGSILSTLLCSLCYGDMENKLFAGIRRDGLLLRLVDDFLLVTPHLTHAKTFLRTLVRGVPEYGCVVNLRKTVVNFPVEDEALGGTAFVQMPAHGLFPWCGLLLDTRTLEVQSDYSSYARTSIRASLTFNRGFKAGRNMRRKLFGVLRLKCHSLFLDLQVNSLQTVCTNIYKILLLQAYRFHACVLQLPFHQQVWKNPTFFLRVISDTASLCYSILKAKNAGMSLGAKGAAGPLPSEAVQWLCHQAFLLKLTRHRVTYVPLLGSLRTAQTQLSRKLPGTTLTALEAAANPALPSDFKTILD
Procedure, shortened: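 Reporter assay for hTERT transcriptional activity using secreted alkaline phosphatase. About 2 × 10³ cells per well were grown for 24 h at 37 °C, then given fresh medium. Buffer was added to the medium: 2 M diethanolamine, 1 mM MgCl2 and 20 mM L-homoarginine. p-Nitrophenyl phosphate was added to 12 mM final. The rate of absorbance increase was read at 405 nm.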

RXF 393 = assay: Cytotoxicity against human RXF393 cells assessed as cell growth at 10 uM after 48 hrs by SRB assay; format: functional; conditions: RXF 393, 48 h, read-out: Activity; procedure, shortened: as §1
[2] = Cytotoxicity against human OVCAR5 cells assessed as cell growth at 10 uM after 48 hrs by SRB assay; format: functional; conditions: OVCAR-5, 48 h, read-out: Activity; procedure, shortened: as §1
MDA-MB-231 = assay: Cytotoxicity against human MDA-MB-231 cells assessed as cell growth at 10 uM after 48 hrs by SRB assay; format: functional; conditions: MDA-MB-231, 48 h, read-out: Activity; procedure, shortened: as §1
HCC 2998 = assay: Cytotoxicity against human HCC2998 cells assessed as cell growth at 10 uM after 48 hrs by SRB assay; format: functional; conditions: HCC 2998, 48 h, read-out: Activity
KM12 = assay: Cytotoxicity against human KM12 cells assessed as cell growth at 10 uM after 48 hrs by SRB assay; format: functional; conditions: KM12, 48 h, read-out: Activity
TK-10 = assay: Cytotoxicity against human TK10 cells assessed as cell growth at 10 uM after 48 hrs by SRB assay; format: functional; conditions: TK-10, 48 h, read-out: Activity
Procedure, shortened: (§3)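 First stage of the NCI 60 human tumour cell line screen, with each compound tested at a single dose of 10. Cellular protein measured by sulforhodamine B colorimetry after 48 h drug exposure. Growth is calculated against a time-zero cell control and against plates not exposed to drug.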

HOP-62 = assay: Cytotoxicity against human HOP62 cells assessed as cell growth at 10 uM after 48 hrs by SRB assay; format: functional; conditions: HOP-62, 48 h, read-out: Activity; procedure, shortened: as §2
PC-3 = assay: Cytotoxicity against human PC3 cells assessed as cell growth at 10 uM after 48 hrs by SRB assay; format: functional; conditions: PC-3, 48 h, read-out: Activity; procedure, shortened: as §1
MOLT-4 = assay: Cytotoxicity against human MOLT4 cells assessed as cell growth at 10 uM after 48 hrs by SRB assay; format: functional; conditions: MOLT-4, 48 h, read-out: Activity; procedure, shortened: as §1
NCI-H522 = assay: Cytotoxicity against human NCI-H522 cells assessed as cell growth at 10 uM after 48 hrs by SRB assay; format: functional; conditions: NCI-H522, 48 h, read-out: Activity; procedure, shortened: as §1
OVCAR-8 = assay: Cytotoxicity against human OVCAR8 cells assessed as cell growth at 10 uM after 48 hrs by SRB assay; format: functional; conditions: OVCAR-8, 48 h, read-out: Activity; procedure, shortened: as §1
[3] = Cytotoxicity against human OVCAR4 cells assessed as cell growth at 10 uM after 48 hrs by SRB assay; format: functional; conditions: OVCAR-4, 48 h, read-out: Activity; procedure, shortened: as §1
NCI-H460 = assay: Cytotoxicity against human NCI-H460 cells assessed as cell growth at 10 uM after 48 hrs by SRB assay; format: functional; conditions: NCI-H460, 48 h, read-out: Activity; procedure, shortened: as §1
SN12C = assay: Cytotoxicity against human SN12C cells assessed as cell growth at 10 uM after 48 hrs by SRB assay; format: functional; conditions: read-out: Activity; procedure, shortened: as §1
HCT-116 = assay: Cytotoxicity against human HCT116 cells assessed as cell growth at 10 uM after 48 hrs by SRB assay; format: functional; conditions: HCT-116, 48 h, read-out: Activity
Malme-3M = assay: Cytotoxicity against human MALME-3M cells assessed as cell growth at 10 uM after 48 hrs by SRB assay; format: functional; conditions: read-out: Activity
SNB-19 = assay: Cytotoxicity against human SNB19 cells assessed as cell growth at 10 uM after 48 hrs by SRB assay; format: functional; conditions: SNB-19, 48 h, read-out: Activity; procedure, shortened: as §3
M14 = assay: Cytotoxicity against human M14 cells assessed as cell growth at 10 uM after 48 hrs by SRB assay; format: functional; conditions: M14, 48 h, read-out: Activity; procedure, shortened: as §2
IGROV-1 = assay: Cytotoxicity against human IGROV1 cells assessed as cell growth at 10 uM after 48 hrs by SRB assay; format: functional; conditions: IGROV-1, 48 h, read-out: Activity
UACC-62 = assay: Cytotoxicity against human UACC62 cells assessed as cell growth at 10 uM after 48 hrs by SRB assay; format: functional; conditions: UACC-62, 48 h, read-out: Activity; procedure, shortened: as §3
A498 = assay: Cytotoxicity against human A498 cells assessed as cell growth at 10 uM after 48 hrs by SRB assay; format: functional; conditions: A498, 48 h, read-out: Activity
[4] = Cytotoxicity against human UO31 cells assessed as cell growth at 10 uM after 48 hrs by SRB assay; format: functional; conditions: UO-31, 48 h, read-out: Activity; procedure, shortened: as §3
SF-539 = assay: Cytotoxicity against human SF539 cells assessed as cell growth at 10 uM after 48 hrs by SRB assay; format: functional; conditions: SF-539, 48 h, read-out: Activity; procedure, shortened: as §1
SF-295 = assay: Cytotoxicity against human SF295 cells assessed as cell growth at 10 uM after 48 hrs by SRB assay; format: functional; conditions: SF-295, 48 h, read-out: Activity; procedure, shortened: as §1
SR = assay: Cytotoxicity against human SR cells assessed as cell growth at 10 uM after 48 hrs by SRB assay; format: functional; conditions: read-out: Activity; procedure, shortened: as §3
CCRF-CEM = assay: Cytotoxicity against human CCRF-CEM cells assessed as cell growth at 10 uM after 48 hrs by SRB assay; format: functional; conditions: read-out: Activity
SK-MEL-2 = assay: Cytotoxicity against human SK-MEL-2 cells assessed as cell growth at 10 uM after 48 hrs by SRB assay; format: functional; conditions: SK-MEL-2, 48 h, read-out: Activity; procedure, shortened: as §1
[5] = Cytotoxicity against human NCI-ADR-RES cells assessed as cell growth at 10 uM after 48 hrs by SRB assay; format: functional; conditions: read-out: Activity; procedure, shortened: as §1

SMILES | growth at 10 µM (NCI-H23) | growth at 10 µM (DU-145) | growth at 10 µM (NCI-H226) | growth at 10 µM (SK-OV-3) | Activity [1] | growth at 10 µM (RXF 393) | growth at 10 µM [2] | growth at 10 µM (MDA-MB-231) | growth at 10 µM (HCC 2998) | growth at 10 µM (KM12) | growth at 10 µM (TK-10) | growth at 10 µM (HOP-62) | growth at 10 µM (PC-3) | growth at 10 µM (MOLT-4) | growth at 10 µM (NCI-H522) | growth at 10 µM (OVCAR-8) | growth at 10 µM [3] | growth at 10 µM (NCI-H460) | growth at 10 µM (SN12C) | growth at 10 µM (HCT-116) | other results
CCSc1nc2ccc3c(c2[nH]1)C(=O)c1ccccc1C3=O | 87.4% | 64.5% | 62.1% | 24.7% | 17% | 99.9% | 85.4% | 84.8% | 89.4% | 68.3% | 74.1% | 95.6% | 53.8% | 101% | 78.6% | 96.8% | 55% | 38.8% | 67.9% | 68.8% | growth at 10 µM (Malme-3M): 63.3%; growth at 10 µM (SNB-19): 87.9%; growth at 10 µM (M14): 67.1%; growth at 10 µM (IGROV-1): 73.4%; growth at 10 µM (UACC-62): 47.6%; growth at 10 µM (A498): 75.5%; growth at 10 µM [4]: 49.2%; growth at 10 µM (SF-539): 58.6%; growth at 10 µM (SF-295): 101%; growth at 10 µM (SR): 129%; growth at 10 µM (CCRF-CEM): 36.9%; growth at 10 µM (SK-MEL-2): 81.7%; growth at 10 µM [5]: 85.7%
O=C1c2ccccc2C(=O)c2c1ccc1nc3n(c21)CCS3 | 84.3% | 68.8% | 80.5% | 87.4% | 48% | 46.5% | 105% | 94% | 94.8% | 84.9% | 58.8% | 85.3% | 93.9% | 58.4% | 80.6% | 75.4% | 89.3% | 59.5% | 74.9% | 68.4% | growth at 10 µM (Malme-3M): 87.6%; growth at 10 µM (SNB-19): 74.5%; growth at 10 µM (M14): 78.5%; growth at 10 µM (IGROV-1): 62.3%; growth at 10 µM (UACC-62): 73.1%; growth at 10 µM (A498): 73.7%; growth at 10 µM [4]: 45.8%; growth at 10 µM (SF-539): 74.1%; growth at 10 µM (SF-295): 78.6%; growth at 10 µM (SR): 60.6%; growth at 10 µM (CCRF-CEM): 66.8%; growth at 10 µM (SK-MEL-2): 99.9%; growth at 10 µM [5]: 84.1%
